Activity calls are given as the source filed them. No cut-off for these calls is given here.
What was measured:
[1] = Antioxidant activity assessed as DPPH radical scavenging activity at 0.5 mg/ml after 180 mins; type: physicochemical; conditions: 3 h
Summary of the method: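 Compounds in absolute ethanol, serially diluted from 1 mg/mL, mixed 1:1 with […] in ethanol. Final range 0.016–0.5 mg/mL, 6 concentrations. Incubated at 37 °C in the dark, with decolourisation followed at 517 nm at several time intervals. % scavenged = (A vehicle control − A sample)/A control × 100. Quadruplicate; mean ± SD.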

HT-29 = test: Cytotoxicity against human HT-29 cells after 72 hrs by MTT assay; type: functional; conditions: HT-29, 72 h
Summary of the method: (§1)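 CCRF-CEM, HT-29, PC-3 and HTB-54 cells grown in RPMI 1640 with 10% foetal calf serum, 2 mM L-glutamine, penicillin/streptomycin, 10 mM HEPES (pH 7.4). Five concentrations, 0.01–100 μM, 72 h at 37 °C, 5% CO2; MTT read-out. GI50, TGI and LC50 versus untreated controls; at least 3 independent experiments in quadruplicate.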

[2] = Cytotoxicity against human PC3 cells after 72 hrs by MTT assay; type: functional; conditions: PC-3, 72 h; summary of the method: as §1
[3] = Cytotoxicity against human BEAS2B cells after 72 hrs by MTT assay; type: cell-based, BEAS-2B; conditions: for GI50 at 72 h: BEAS2B cells; for LC50 / TGI: beas-2b, 72 h
Summary of the method: (§2)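 Non-malignant lines: 184B5 (normal breast) in Hams F-12/DMEM (50:50) with published supplements; BEAS-2B (bronchial epithelium) in Hams F-12/DMEM (50:50) with 10% foetal calf serum, 2 mM L-glutamine, penicillin/streptomycin. Compounds at five concentrations, 0.01–100 μM, 72 h, 37 °C, 5% CO2; MTT read-out. GI50, TGI, LC50 relative to untreated controls; ≥3 independent experiments in quadruplicate.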

MCF7 = test: Cytotoxicity against human MCF7 cells after 72 hrs by MTT assay; type: functional; conditions: MCF7, 72 h; for CC50: read-out: LC50 (the source's name)
Summary of the method: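 MCF-7 cells grown in EMEM with 10% foetal calf serum, 2 mM L-glutamine, 100 units/mL penicillin, 100 µg/mL streptomycin. Exposed to five concentrations between 0.01 and 100 μM for 72 h, 37 °C, humidified 5% CO2; MTT read-out. GI50, TGI, LC50 relative to untreated controls; ≥3 independent experiments in quadruplicate.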

[4] = Cytotoxicity against human 184B5 cells after 72 hrs by MTT assay; type: cell-based; conditions: for GI50 at 72 h: 184B5 cells; for LC50 / TGI: 184b5, 72 h; summary of the method: as §2
[5] = Cytotoxicity against human HTB-54 cells after 72 hrs by MTT assay; type: functional; conditions: HTB-54, 72 h; for CC50: read-out: LC50 (the source's name); summary of the method: as §1
[6] = Antioxidant activity assessed as ABTS radical scavenging activity by measuring Trolox equivalent antioxidant capacity after 6 mins; type: physicochemical; conditions: 0.1 h
Summary of the method: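 ABTS dissolved in deionized water at 1 mg/mL, oxidised to radical cation with potassium persulfate (2.45 mM final), kept overnight at room temperature in dark, then diluted with 50% ethanol to A741 = 0.700 ± 0.02. Compound (1 mg/mL ethanol stock) added 1:10 (0.1 mg/mL); A741 decrease read after 6 min against 50% ethanol blank. Trolox positive control; quadruplicate; TEAC from calibration curve.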

CCRF-CEM = test: Cytotoxicity against human CCRF-CEM cells after 72 hrs by MTT assay; type: functional; summary of the method: as §1
[7] = Antioxidant activity assessed as ABTS radical scavenging activity at 0.1 mg/ml after 6 mins; type: physicochemical; conditions: 0.1 h
Summary of the method: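 Diluted with 50% ethanol to A741 0.700 ± 0.02. A741 decrease read after 6 min against a 50% ethanol blank. % scavenged relative to a vehicle-plus-radical control. Quadruplicate.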

[8] = Glutathione peroxidase-like activity assessed as reduction in H2O2 reduction by tiophenol based UV absorption spectrometry
Summary of the method: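 Iwaoka–Tomoda thiophenol method. Compound in ethanol at 0.1 mg/mL, mixed in equal volumes with 2 mM PhSH in ethanol and 5 mM H2O2 in ethanol (stock concentrations). Data collected every 5 s. Negative control contained compound, vehicle and PhSH without H2O2. Triplicate; mean ± SD.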

[9] = Glutathione peroxidase-like activity assessed as reduction in H2O2 reduction at 0.033 mg/ml by tiophenol based UV absorption spectrometry
Summary of the method: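 Iwaoka–Tomoda method: compound in ethanol (0.1 mg/mL stock) mixed in equal volumes with 2 mM PhSH and 5 mM H2O2 (both ethanol stocks), thiophenol-driven catalytic H2O2 reduction. Data collected every 5 s. Negative control without H2O2 (compound, vehicle, PhSH). Triplicate.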

| Compound | inhibition (INH) [1] | GI50 (HT-29) | LC50 (HT-29) | TGI (HT-29) | GI50 [2] | LC50 (concentration causing 50% net cell kill) [2] | TGI [2] | GI50 at 72 h [3] | LC50 [3] | TGI [3] | GI50 (MCF7) | TGI (MCF7) | CC50 (MCF7) | GI50 at 72 h [4] | LC50 [4] | TGI [4] | GI50 [5] | TGI [5] | CC50 [5] | GI50 (CCRF-CEM) | also measured |
| --- | --- | --- | --- | --- | --- | --- | --- | --- | --- | --- | --- | --- | --- | --- | --- | --- | --- | --- | --- | --- | --- |
| N#C[Se]c1ccc(NC(=O)Oc2ccccc2)cc1 | 19.3% | 11.7 µM | 71.7 µM | 41.7 µM | 9.1 µM | 68 µM | 37.5 µM | 8.9 µM | 69.3 µM | 38.2 µM | 4 µM | 35.9 µM | 67.8 µM | 0.4 µM | 61.2 µM | 22.7 µM | 26.2 µM | 50.2 µM | 74.4 µM | 22.9 µM | Activity [6]: 29 µg/µL; LC50 (CCRF-CEM): 73.2 µM; TGI (CCRF-CEM): 48 µM; inhibition (INH) [7]: > 25% |
| CCCCOC(=O)Nc1ccc([Se]C#N)cc1 | 6.6% | 8.1 µM | 63.7 µM | 31.3 µM | 12.4 µM | 69.3 µM | 40.8 µM | 5 µM | 54.5 µM | 12.2 µM | 6.6 µM | 20.2 µM | 59.7 µM | 5.3 µM | 56.8 µM | 14.5 µM | 17.2 µM | 43.4 µM | 69.5 µM | 6.5 µM | Activity [6]: 6.77 µg/µL; LC50 (CCRF-CEM): 63.5 µM; TGI (CCRF-CEM): 27.9 µM; inhibition (INH) [7]: 12.6% |
| C=CCOC(=O)Nc1ccc([Se][Se]c2ccc(NC(=O)OCC=C)cc2)cc1 | 30% | 25.9 µM | 79.5 µM | 52.7 µM | 25 µM | 74.7 µM | 49.9 µM | 14.3 µM | 71.4 µM | 42.9 µM | 20.8 µM | 47.2 µM | 73.6 µM | 6.4 µM | 60.4 µM | 21.5 µM | 29.8 µM | 56.6 µM | 83.3 µM | 4.6 µM | Activity [6]: 5.5 µg/µL; LC50 (CCRF-CEM): 46.9 µM; TGI (CCRF-CEM): 8.7 µM; inhibition (INH) [7]: 10.9% |
| COc1ccc(OC(=O)Nc2ccc([Se][Se]c3ccc(NC(=O)Oc4ccc(OC)cc4)cc3)cc2)cc1 | > 50% | 13 µM | 79.2 µM | 46.1 µM | 4.4 µM | 64.6 µM | 28.2 µM | 0.6 µM | 62.3 µM | 19.9 µM | 9.7 µM | 42.8 µM | 76.8 µM | 3.4 µM | 43.5 µM | 8.1 µM | 18 µM | 46.3 µM | 74.5 µM | 5.3 µM | Activity [8]: inactive; LC50 (CCRF-CEM): 63.1 µM; TGI (CCRF-CEM): 25.8 µM; inhibition (INH) [7]: > 25% |
| CCOC(=O)Nc1ccc([Se]C#N)cc1 | 37% | 9.3 µM | 66.6 µM | 38 µM | 9.9 µM | 68.4 µM | 39.2 µM | 21.7 µM | 72.2 µM | 46.9 µM | 8.9 µM | 36.7 µM | 67.8 µM | 5.5 µM | 59 µM | 18.6 µM | 24.9 µM | 49.3 µM | 72.7 µM | 9.8 µM | Activity [9]: Active; Activity [6]: 17.4 µg/µL; LC50 (CCRF-CEM): 68.8 µM; TGI (CCRF-CEM): 39.1 µM; inhibition (INH) [7]: 26.3% |
| CCCCOC(=O)Nc1ccc([Se][Se]c2ccc(NC(=O)OCCCC)cc2)cc1 | 36.1% | 27.6 µM | 82.4 µM | 55 µM | 28.6 µM | 76.4 µM | 52.5 µM | 24.2 µM | 75 µM | 49.6 µM | 17.3 µM | 46.3 µM | 75.2 µM | 7.2 µM | 63.1 µM | 26 µM | 35.2 µM | 57.3 µM | 79.4 µM | 16.7 µM | Activity [6]: 2.67 µg/µL; LC50 (CCRF-CEM): 72.3 µM; TGI (CCRF-CEM): 44.5 µM; inhibition (INH) [7]: 7.3% |

— ChEMBL document CHEMBL3399918, “In vitro radical scavenging and cytotoxic activities of novel hybrid selenocarbamates” (Bioorg Med Chem, 2015)
